Laboratory results published in ChEMBL document CHEMBL3745695, “Novel Hits in the Correction of ΔF508-Cystic Fibrosis Transmembrane Conductance Regulator (CFTR) Protein: Synthesis, Pharmacological, and ADME Evaluation of Tetrahydropyrido[4,3-d]pyrimidines for the Potential Treatment of Cystic Fibrosis” (J Med Chem, 2015).
≈ marks a conversion by molar mass, not a printed value.

What was measured:
[1] = system: Cystic fibrosis transmembrane conductance regulator (Homo sapiens), P13569 [F508del]; experiment: Corrector activity at human CFTR F508 deletion mutant expressed in FRT cells at 15 uM incubated for 25 mins with forskolin by YFP-based fluorescence analysis relative to control; type: cell-based
[2] = molecular target: Cystic fibrosis transmembrane conductance regulator (Homo sapiens) (UniProt P13569); experiment: Activity at human wild type CFTR expressed in FRT cells at 10 uM incubated for 25 mins with forskolin by YFP-based fluorescence analysis; type: cell-based
Outline: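 FRT cells stably co-expressing human CFTR and halide-sensing YFP-H148Q/I152L, plated 50,000 cells/well. At assay, PBS wash, then 25 min in PBS with forskolin (20 μM). Iodide solution injected (final I⁻ 100 mM) during a 14-s fluorescence reading (ex 500, em 535 nm). The final 11 s were fitted exponentially to give initial slope dF/dt. Test compounds at 10 μM, normalized to DMSO (100%). Mean of 2 or 3 independent experiments.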

CYP3A4 = CYP3A4 (Homo sapiens, UniProt P08684); experiment: Metabolic stability assessed as recombinant human CYP3A4-mediated drug degradation by measuring compound remaining incubated for 1 hr by MS analysis; type: ADME; conditions: read-out: Stability
Outline: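 Recombinant hCYP3A4 at 20 pmol/mL, compound at 1 μM final with 0.25% organic solvent. 1 h at 37 °C with or without NADPH regenerating system, acetonitrile stop. Reported as % remaining by MS, NADPH sample versus the no-NADPH control.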

[3] = Permeability of compound at 10 uM after 4 hrs by PAMPA; type: ADME
Outline: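 PAMPA with porcine brain lipid (2% w/v in dodecane). Compound 10 μM in HBSS/Hepes pH 7.4 in the donor well, 4 h at 37 °C and 80% humidity, warfarin membrane-integrity control. Donor and acceptor concentrations by UPLC-MS-TOF; effective permeability Pe calculated.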

[4] = Solubility of the compound in 50 mM ammonium acetate buffer at 250 uM at pH 7.4 after 24 hrs by UPLC/UV/TOF-MS analysis; type: physicochemical; conditions: for solubility at 24 h, 250 µM: 50 mM ammonium acetate buffer, pH 7.4
Outline: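 From 10 mM DMSO stock, 250 μM in 50 mM ammonium acetate pH 7.4 (2.5% DMSO final). Shaken 24 h at room temperature, filtered, diluted 1:2. UPLC/UV (254 nm) quantified against a 250 μM standard in acetonitrile/buffer.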

[5] = system: Cystic fibrosis transmembrane conductance regulator (Homo sapiens), P13569 [F508del]; experiment: (§1) Corrector activity at human CFTR F508 deletion mutant expressed in FRT cells incubated for 25 mins with forskolin by YFP-based fluorescence analysis relative to control; type: cell-based
Outline: (§2)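 FRT cells co-expressing ΔF508-CFTR and YFP-H148Q/I152L, grown 18–24 h at 37 °C, then 18–24 h at 37 °C with test compound. Then 25 min in PBS with forskolin (20 μM) plus genistein (50 μM). Iodide injected (final 100 mM) with a 14-s read. Exponential fit of the final 11 s gave dF/dt. EC50/Emax from dose–response, normalized to DMSO (0%) and positive control (100%). Mean of 2–3 experiments.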

[6] = molecular target: Cystic fibrosis transmembrane conductance regulator (Homo sapiens, UniProt P13569, F508DEL); experiment: as §1; type: cell-based; outline: as §2
[7] = Stability in rat plasma assessed as compound remaining after 3 hrs by LC-MS/MS analysis; type: ADME, cell-free; conditions: read-out: Stability
Outline: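 Compound at 10 μM in 100% fresh rat plasma at 37 °C, sampled to 3 h. Quenched with 3 volumes cold acetonitrile, centrifuged 3000 g for 15 min, supernatant diluted 1:10 in water, LC-MS/MS. Reported as % remaining.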

[8] = Efflux ratio of permeability from basolateral to apical over apical to basolateral side of MDCK cells at 10 uM incubated for 2 hrs by LC-MS analysis; type: ADME, cell-based, Canis lupus familiaris; conditions: dog
Outline: (§3)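 MDCK monolayers on inserts seeded 5 days earlier, TEER >70 Ohm×cm². Compound 10 μM in HBSS-Hepes added to the donor side, in duplicate, each direction. 2 h at 37 °C with agitation, sampled at 0 and 120 min, LC-MS. Integrity checked with Lucifer Yellow. Papp calculated for each direction; efflux ratio is B→A over A→B.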

[9] = Apparent permeability from apical to basolateral side in MDCK cells at 10 uM incubated for 2 hrs by LC-MS analysis; type: ADME, cell-based, Canis lupus familiaris; conditions: dog; outline: as §3
[10] = system: Cystic fibrosis transmembrane conductance regulator (Homo sapiens), P13569 [F508del]; experiment: Corrector activity at human CFTR F508 deletion mutant expressed in human A549 cells incubated for 25 mins by YFP-based fluorescence analysis; type: cell-based
Outline: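 A549 cells stably co-expressing ΔF508-CFTR and YFP-H148Q/I152L, cultured in DMEM/F-12. Corrector treatment 18–24 h at 37 °C, then 25 min forskolin (20 μM) plus genistein (50 μM). Iodide injected (final 100 mM). Initial slope dF/dt taken from an exponential fit of the final 11 s. EC50/Emax from dose–response. Mean of 2–3 independent experiments.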

[11] = system: Cystic fibrosis transmembrane conductance regulator (Homo sapiens), P13569 [F508del]; experiment: Corrector activity at human CFTR F508 deletion mutant expressed in FRT cells at 10 uM incubated for 25 mins with forskolin by YFP-based fluorescence analysis relative to control; type: cell-based

CYP3A4, sequence (P08684 whole entry): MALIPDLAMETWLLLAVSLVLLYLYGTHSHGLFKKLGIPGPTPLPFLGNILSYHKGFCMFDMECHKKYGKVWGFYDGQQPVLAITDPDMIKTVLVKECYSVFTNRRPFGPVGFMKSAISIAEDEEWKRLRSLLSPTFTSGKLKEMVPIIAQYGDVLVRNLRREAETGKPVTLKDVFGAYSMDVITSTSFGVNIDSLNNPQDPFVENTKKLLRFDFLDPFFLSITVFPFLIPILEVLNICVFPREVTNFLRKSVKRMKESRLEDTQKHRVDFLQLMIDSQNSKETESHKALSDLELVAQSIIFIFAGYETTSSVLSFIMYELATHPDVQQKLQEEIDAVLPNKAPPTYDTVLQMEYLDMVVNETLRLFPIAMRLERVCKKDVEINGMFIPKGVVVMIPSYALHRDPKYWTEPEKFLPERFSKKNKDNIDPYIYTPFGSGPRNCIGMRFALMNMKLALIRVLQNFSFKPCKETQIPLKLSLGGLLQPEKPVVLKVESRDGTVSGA
Cystic fibrosis transmembrane conductance regulator (Homo sapiens), P13569 [F508del], sequence (P13569 as listed by the source): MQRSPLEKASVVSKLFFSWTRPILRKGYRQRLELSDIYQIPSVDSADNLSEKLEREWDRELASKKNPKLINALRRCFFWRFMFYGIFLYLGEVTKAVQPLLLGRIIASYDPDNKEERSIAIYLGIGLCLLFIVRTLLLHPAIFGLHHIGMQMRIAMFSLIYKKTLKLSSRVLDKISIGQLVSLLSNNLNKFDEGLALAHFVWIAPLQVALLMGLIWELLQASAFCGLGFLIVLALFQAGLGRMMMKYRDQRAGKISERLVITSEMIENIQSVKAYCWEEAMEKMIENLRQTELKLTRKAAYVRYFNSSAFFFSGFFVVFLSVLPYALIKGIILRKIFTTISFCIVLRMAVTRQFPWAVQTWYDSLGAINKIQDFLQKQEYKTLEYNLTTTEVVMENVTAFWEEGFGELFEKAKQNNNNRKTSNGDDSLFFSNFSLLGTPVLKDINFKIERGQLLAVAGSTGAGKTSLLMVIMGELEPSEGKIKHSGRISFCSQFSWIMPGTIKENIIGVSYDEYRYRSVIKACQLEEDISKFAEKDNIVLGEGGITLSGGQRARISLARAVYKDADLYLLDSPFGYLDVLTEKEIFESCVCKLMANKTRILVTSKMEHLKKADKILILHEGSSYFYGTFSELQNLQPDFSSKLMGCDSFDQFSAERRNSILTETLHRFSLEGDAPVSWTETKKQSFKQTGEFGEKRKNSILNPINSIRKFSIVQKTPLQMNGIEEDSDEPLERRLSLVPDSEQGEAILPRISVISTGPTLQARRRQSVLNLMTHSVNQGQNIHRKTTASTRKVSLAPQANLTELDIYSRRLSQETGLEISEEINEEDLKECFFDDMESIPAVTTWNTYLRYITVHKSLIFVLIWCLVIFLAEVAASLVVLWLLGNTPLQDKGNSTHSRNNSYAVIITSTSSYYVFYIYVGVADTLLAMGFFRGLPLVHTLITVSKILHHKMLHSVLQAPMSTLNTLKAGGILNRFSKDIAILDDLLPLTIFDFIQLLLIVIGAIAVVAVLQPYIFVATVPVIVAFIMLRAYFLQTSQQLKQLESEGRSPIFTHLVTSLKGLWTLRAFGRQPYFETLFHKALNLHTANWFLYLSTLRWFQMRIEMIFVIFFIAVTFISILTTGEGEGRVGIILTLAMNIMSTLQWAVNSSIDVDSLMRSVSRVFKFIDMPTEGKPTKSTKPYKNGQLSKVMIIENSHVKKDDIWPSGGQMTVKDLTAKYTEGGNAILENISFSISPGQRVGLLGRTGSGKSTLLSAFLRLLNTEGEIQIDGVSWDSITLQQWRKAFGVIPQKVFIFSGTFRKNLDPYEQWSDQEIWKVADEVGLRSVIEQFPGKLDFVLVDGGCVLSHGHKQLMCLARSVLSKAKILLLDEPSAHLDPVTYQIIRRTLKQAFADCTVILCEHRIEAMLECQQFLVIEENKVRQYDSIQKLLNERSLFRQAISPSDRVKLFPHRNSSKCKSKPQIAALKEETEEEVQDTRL
Cystic fibrosis transmembrane conductance regulator, sequence (P13569 as listed by the source): as above
Cystic fibrosis transmembrane conductance regulator (Homo sapiens), sequence (P13569 whole entry, looked up): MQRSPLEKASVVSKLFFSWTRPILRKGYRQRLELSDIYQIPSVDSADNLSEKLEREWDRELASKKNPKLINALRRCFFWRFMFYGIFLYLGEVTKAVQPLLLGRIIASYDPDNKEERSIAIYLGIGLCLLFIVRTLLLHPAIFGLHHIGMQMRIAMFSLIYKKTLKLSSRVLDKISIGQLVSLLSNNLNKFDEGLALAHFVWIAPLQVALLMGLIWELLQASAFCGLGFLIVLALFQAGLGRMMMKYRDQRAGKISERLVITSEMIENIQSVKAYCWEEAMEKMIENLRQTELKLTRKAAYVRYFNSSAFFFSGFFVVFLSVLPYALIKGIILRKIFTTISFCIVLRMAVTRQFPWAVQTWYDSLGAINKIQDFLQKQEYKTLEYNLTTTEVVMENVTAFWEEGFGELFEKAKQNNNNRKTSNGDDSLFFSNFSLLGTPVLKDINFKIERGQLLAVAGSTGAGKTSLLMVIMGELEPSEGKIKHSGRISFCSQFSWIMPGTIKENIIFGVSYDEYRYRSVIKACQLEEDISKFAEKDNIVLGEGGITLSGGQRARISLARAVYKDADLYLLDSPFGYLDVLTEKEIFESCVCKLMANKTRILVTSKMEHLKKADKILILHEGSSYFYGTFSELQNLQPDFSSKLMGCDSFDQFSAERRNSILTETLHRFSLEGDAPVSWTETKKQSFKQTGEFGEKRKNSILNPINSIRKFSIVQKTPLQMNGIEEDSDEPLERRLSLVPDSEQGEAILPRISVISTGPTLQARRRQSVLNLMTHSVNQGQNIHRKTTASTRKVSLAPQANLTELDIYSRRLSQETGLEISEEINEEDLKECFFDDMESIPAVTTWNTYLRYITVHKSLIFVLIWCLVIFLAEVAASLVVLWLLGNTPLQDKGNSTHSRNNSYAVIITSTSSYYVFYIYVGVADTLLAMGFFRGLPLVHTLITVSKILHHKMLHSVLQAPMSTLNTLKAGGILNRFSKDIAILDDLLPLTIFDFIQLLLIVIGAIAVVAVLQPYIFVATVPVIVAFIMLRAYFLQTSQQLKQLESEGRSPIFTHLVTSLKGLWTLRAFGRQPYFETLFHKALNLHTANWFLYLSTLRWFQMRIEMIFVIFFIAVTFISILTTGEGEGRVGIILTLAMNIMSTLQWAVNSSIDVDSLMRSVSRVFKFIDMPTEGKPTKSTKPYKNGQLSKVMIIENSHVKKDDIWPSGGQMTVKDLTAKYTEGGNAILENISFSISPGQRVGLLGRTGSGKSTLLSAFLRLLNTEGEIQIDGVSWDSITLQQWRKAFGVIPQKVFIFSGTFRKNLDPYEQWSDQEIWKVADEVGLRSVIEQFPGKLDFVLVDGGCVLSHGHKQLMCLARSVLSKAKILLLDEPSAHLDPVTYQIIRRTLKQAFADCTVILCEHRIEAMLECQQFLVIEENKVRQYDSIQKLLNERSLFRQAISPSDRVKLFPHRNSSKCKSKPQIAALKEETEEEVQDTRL

Question: What does the source list for `NC(=O)C1CCN(c2nc(-c3ccccn3)nc3c2CN(Cc2ccccc2)CC3)CC1`?
Answer: Emax [1]: 74.6%; Emax [2]: 103%; remaining at 1 h (CYP3A4): 71%; permeability [3]: permeable; solubility at 24 h, 250 µM [4]: 250 µM (≈ 107 µg/mL); Emax [5]: 56.6%; EC50 [6]: 1400 nM; remaining at 3 h [7]: 85%; efflux ratio at 2 h, 10 µM [8]: 52.3; Papp A→B at 2 h, 10 µM [9]: 0.4 ×10⁻⁶ cm/s; Emax [10]: 34.4%

Question: Which results are given for `COc1ccc(S(=O)(=O)N2CCN(C(C)c3nc(OC4CCCCC4)c4ccccc4n3)CC2)cc1` (configuration not stated)?
Answer: Emax [11]: 41.4%; remaining at 1 h (CYP3A4): 13%; solubility at 24 h, 250 µM [4]: 1 µM (≈ 0.511 µg/mL); Emax [5]: 92.9%; EC50 [6]: 2200 nM

Question: With `COc1ccc(Cl)cc1Nc1nc(-c2sc(NC(=O)c3ccccc3)nc2C)cs1` as the compound, how does the Emax [11] read?
Answer: 100%

Question: And the Emax [2]?
Answer: 115%

Question: What about the remaining at 1 h (CYP3A4) of the same compound?
Answer: 55%

Question: And the solubility ([4]; buffer, pH 7.4, 24 h, 250 µM)?
Answer: 1 µM (≈ 0.457 µg/mL)

Question: And the Emax [5]?
Answer: 114%

Question: And the EC50 [6]?
Answer: 1100 nM
